From ChEMBL document CHEMBL1123360, “Oxidation of 4-aryl- and 4-alkyl-substituted 2,6-dimethyl-3,5-bis(alkoxycarbonyl)-1,4-dihydropyridines by human liver microsomes and immunochemical evidence for the involvement of a form of cytochrome P-450” (J Med Chem, 1986) come the findings set out here.

A word on the Inhibition: it is how much of the control response was suppressed.

For data set [1], the target named is T1, Cytochrome P450 3A4 (Homo sapiens, UniProt P08684). Kind of data set: Rate of Oxidation in human liver microsomes is measured as mean (nmol product) formed / min per nmol cytochrome P-450. (In general: Liver microsomes are vesicles of endoplasmic reticulum, rich in cytochrome P450 enzymes.)
T1 sequence (P08684 whole entry): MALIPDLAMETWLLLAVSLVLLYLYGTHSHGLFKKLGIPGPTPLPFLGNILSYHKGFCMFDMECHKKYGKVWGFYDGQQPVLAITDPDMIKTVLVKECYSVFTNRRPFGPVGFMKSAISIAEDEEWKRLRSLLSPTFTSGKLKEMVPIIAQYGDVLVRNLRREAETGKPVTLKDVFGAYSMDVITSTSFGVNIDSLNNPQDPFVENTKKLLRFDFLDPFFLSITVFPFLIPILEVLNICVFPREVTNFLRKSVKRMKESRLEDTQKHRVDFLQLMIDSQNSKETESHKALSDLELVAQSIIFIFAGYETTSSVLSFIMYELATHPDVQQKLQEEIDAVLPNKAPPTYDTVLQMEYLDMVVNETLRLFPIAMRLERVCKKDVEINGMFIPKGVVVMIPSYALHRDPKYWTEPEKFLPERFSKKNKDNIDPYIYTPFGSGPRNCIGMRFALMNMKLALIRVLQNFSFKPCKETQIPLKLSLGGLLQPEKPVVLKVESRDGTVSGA
Data set [2] in a line: Percent inhibition of human liver microsome cytochrome P-450 mediated hexobarbital 3'-hydroxylase activity in the presence of NADPH. To be noted: microsomes. Summed up:
(§1)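 Human liver microsomes (sample HL 95) preincubated with test compound (50 μM) plus NADPH-generating system for 20 min at 37 °C. […] Activity measured afterwards; values corrected for inhibition by methanol solvent alone.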

A short description of data set [3]: Percent inhibition of human liver microsome cytochrome P-450 mediated phenacetin O-deethylase activity in the presence of NADPH. To be noted: microsomes. Summed up:
as §1

In data set [4] the target is T1, Cytochrome P450 3A4. The experiment in a line: Percent inhibition of human liver microsome cytochrome P-450 mediated nifedipine oxidase activity without NADPH. To be noted: microsomes. Summed up: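 Microsomes (HL 95, 500 pmol P-450 in 0.5 mL 50 mM potassium phosphate, pH 7.85) preincubated 20 min at 37 °C with compound (50 μM) without NADPH-generating system. […] Values corrected for methanol solvent.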

Data set [5] addresses T1, Cytochrome P450 3A4. The experiment in a line: Percent inhibition of human liver microsome cytochrome P-450 mediated nifedipine oxidase activity in the presence of NADPH. To be noted: microsomes. Put shortly: as §1
Data set [6] can be described thus: Percent inhibition of human liver microsome cytochrome P-450 mediated phenacetin O-deethylase activity without NADPH; Phenacetin O-deethylase activity inhibited by 40%. The settings on record: microsomes.
For data set [7], the target named is T1, Cytochrome P450 3A4. The experiment in a line: Rate of Oxidation in human liver microsomes as mean (nmol product) formed/min/nmol cytochrome P-450; e denotes Product not separated with HPCL system. It counts as ADME, Microsome. Put shortly:
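NADPH-fortified human liver microsomes (HL 94, HL 95, HL 96; usually 50 pmol P-450), substrate 0.2 mM, 100 mM potassium phosphate pH 7.85, 37 °C, 10 min, amber vials. Stopped with Na2CO3/NaCl pH 10.5 and extracted into CH2Cl2. Pyridine product quantified by isocratic reversed-phase HPLC (UV 254 and/or 280 nm) against external standards by peak height. Value is the mean with range over the three samples.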

The compound `COC(=O)C1=C(C)N=C(C)/C(=C(/O)OC)C1c1ccc(C(F)(F)F)cc1` (stereo unspecified) showed a Rate of oxidation on Cytochrome P450 3A4 [1] of 0.45.

On to `CCCCCO/C(O)=C1\C(C)=NC(C)=C(C(=O)OCCOCCC)C1c1cccc([N+](=O)[O-])c1` (stereo unspecified), for which the Rate of oxidation on Cytochrome P450 3A4 [1] is on record as 0.67.

Turning to `COC(=O)C1=C(C)N=C(C)/C(=C(/O)OC)C1c1c(F)c(F)cc(F)c1F` (stereo unspecified), the Rate of oxidation on Cytochrome P450 3A4 [1] was 0.98.

Compound `COC(=O)C1=C(C)NC(C)=C(C(=O)OC)C1c1ccccc1` registered a Rate of oxidation at Cytochrome P450 3A4 [1] of 0.53.

Compound `CCOC(=O)C1=C(C)NC(C)=C(C(=O)OC)C1c1cccc([N+](=O)[O-])c1` (stereo unspecified) [NITRENDIPINE] came in with a Rate of oxidation at Cytochrome P450 3A4 [1] of 0.52.

`COC(=O)C1=C(C)N=C(C)/C(=C(/O)OC)C1C1CC=CCC1` (stereo unspecified): the Inhibition in data set [2] was 82%; in data set [3], 59%; at Cytochrome P450 3A4 [4], 27%; at Cytochrome P450 3A4 [5] it was 86%. This compound also displayed a Rate of oxidation on Cytochrome P450 3A4 [1] of 0.12.

In the case of `CCOC(=O)C1=C(C)N=C(C)/C(=C(/O)OCC)C1CC` (stereo unspecified), the Inhibition in data set [2] was determined as 82%; in data set [6] it was 40%; at Cytochrome P450 3A4 [4], 45%; on Cytochrome P450 3A4 [5] it was 89%. This compound registered a Rate of oxidation at Cytochrome P450 3A4 [1] of 0.12.

With `COC(=O)C1=C(C)N=C(C)/C(=C(\O)OC)C1c1ccc(C)cc1` (stereo unspecified), the Rate of oxidation at Cytochrome P450 3A4 [1] amounted to 0.51.

Consider `COC(=O)C1=C(C)N=C(C)/C(=C(\O)OC)C1c1cccc(C#N)c1` (stereo unspecified), for which, at Cytochrome P450 3A4 [1], the Rate of oxidation worked out at 0.41.

With `COC(=O)C1=C(C)N=C(C)/C(=C(/O)OC)C1Cc1ccccc1` (stereo unspecified), the Inhibition in data set [2] is given as 80%; in data set [3], 50%; at Cytochrome P450 3A4 [4], 25%; on Cytochrome P450 3A4 [5], 86%. This compound also registered a Rate of oxidation at Cytochrome P450 3A4 [1] of 0.25.

For the compound `COC(=O)C1=C(C)N=C(C)/C(=C(/O)OC)C1c1cccc(Cl)c1` (stereo unspecified), the Rate of oxidation on Cytochrome P450 3A4 [1] was determined as 0.5.

In the case of `CCOC(=O)C1=C(C)NC(C)=C(C(=O)OCC)C1c1ccccc1`, the Rate of oxidation on Cytochrome P450 3A4 [1] is on record as 0.51.

With `COC(=O)C1=C(C)N=C(C)/C(=C(/O)OC)C1C(C)C` (stereo unspecified), the Inhibition in data set [2] is 73%; in data set [3], 55%; on Cytochrome P450 3A4 [4], 32%; on Cytochrome P450 3A4 [5], 89%. In addition, the Rate of oxidation entry on Cytochrome P450 3A4 [7] is listed as “Not separated”.

On to `COC(=O)C1=C(C)N=C(C)/C(=C(/O)OC)C1c1c(F)cccc1Cl` (stereo unspecified), for which the Rate of oxidation at Cytochrome P450 3A4 [1] was 0.76.

`COC(=O)C1=C(C)N=C(C)/C(=C(/O)OC)C1c1ccc(Cl)c([N+](=O)[O-])c1` (stereo unspecified) had a Rate of oxidation at Cytochrome P450 3A4 [1] of 0.61.
